Reference: ChEMBL document CHEMBL1144689, “Antileukemic activity of genistein, a major isoflavone present in soy products” (J Nat Prod, 2008)

What was measured:
[1] = system: MOLT-3; assay: Growth inhibition of human MOLT3 cells after 48 hrs; assay type: functional
Summary of the method: (§1)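 Human leukemic cells (RPMI-1640, 10% heat-inactivated FBS), log phase, seeded at 2 × 10^4 cells/mL. Exposed to 1, 2, 5, 10 or 20 µM (DMSO stock). Cell number counted with a Coulter particle counter at 48 h. Growth inhibition as % of untreated control. IG50 is the concentration giving 50% inhibition. Triplicate, three repeats, mean ± SEM.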

[2] = system: HL-60; assay: Growth inhibition of human HL60 cells after 48 hrs; assay type: functional; summary of the method: as §1
[3] = system: Raji; assay: Growth inhibition of human Raji cells after 48 hrs; assay type: functional; summary of the method: as §1
[4] = Growth inhibition of human KG1a cells after 48 hrs; assay type: functional, KG-1a; summary of the method: as §1
[5] = system: MOLT-3; assay: Antileukemic activity against human MOLT3 cells at 1 uM after 24 hrs by clonogenic assay; assay type: functional
Summary of the method: (§2)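 Log-phase cells at 2 × 10^4 cells/mL in RPMI-1640 with 10% heat-inactivated FBS, 37 °C, 5% CO2. Drug (DMSO stock) at 1, 2, 5, 10 or 20 µM for 24 h, removed by centrifugation. 100 cells plated in 0.45% soft agar with 20% serum. Colonies >50 cells counted after 15 days. Loss of clonogenicity as % of untreated control. Triplicate, three repeats, mean ± SEM.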

[6] = system: HL-60; assay: Antileukemic activity against human HL60 cells at >2 uM after 24 hrs by clonogenic assay; assay type: functional; summary of the method: as §2
[7] = system: Raji; assay: Antileukemic activity against human Raji cells at >2 uM after 24 hrs by clonogenic assay; assay type: functional; summary of the method: as §2
[8] = system: MOLT-3; assay: Antileukemic activity against human MOLT3 cells after 24 hrs by clonogenic assay; assay type: functional; conditions: MOLT-3, 24 h, read-out: LC50 (the source's name)
Summary of the method: (§3)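 Log-phase cells seeded at 2 × 10^4 cells/mL in RPMI-1640 with 10% heat-inactivated FBS at 37 °C, 5% CO2, then exposed 24 h to 1–20 µM (DMSO stock). Drug washed out by centrifugation. 100 cells plated in 0.45% soft agar with 20% serum for 15 days, and colonies (>50 cells) counted. Loss of clonogenicity is relative to untreated control. Triplicates, repeated three times, mean ± SEM. LC50 read from the dose curve.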

[9] = system: HL-60; assay: Antileukemic activity against human HL60 cells after 24 hrs by clonogenic assay; assay type: functional; conditions: HL-60, 24 h, read-out: LC50 (the source's name); summary of the method: as §3
[10] = system: Raji; assay: Antileukemic activity against human Raji cells after 24 hrs by clonogenic assay; assay type: functional; conditions: read-out: LC50 (the source's name); summary of the method: as §3
[11] = system: L1210; assay: Growth inhibition of mouse L1210 cells at 1 uM after 12 hrs; assay type: functional; conditions: L1210, 12 h, read-out: GI
Summary of the method: (§4)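 For L1210 (RPMI-1640, 5% heat-inactivated FCS, 6 µM 2-mercaptoethanol), log-phase cultures at 2 × 10^4 cells/mL were given 1–20 µM for 12, 24 or 48 h. Coulter particle counter counts were expressed as % growth inhibition versus untreated control. IG50 was taken at 24 h. Triplicate, three repeats, mean ± SEM.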

[12] = system: L1210; assay: Growth inhibition of mouse L1210 cells at 1 uM after 24 hrs; assay type: functional; conditions: L1210, 24 h, read-out: GI; summary of the method: as §4
[13] = system: L1210; assay: Growth inhibition of mouse L1210 cells at 1 uM after 48 hrs; assay type: functional; conditions: L1210, 48 h, read-out: GI; summary of the method: as §4
[14] = system: L1210; assay: Growth inhibition of mouse L1210 cells at 2 uM after 12 hrs; assay type: functional; conditions: L1210, 12 h, read-out: GI; summary of the method: as §4
[15] = system: L1210; assay: Growth inhibition of mouse L1210 cells at 2 uM after 24 hrs; assay type: functional; conditions: L1210, 24 h, read-out: GI; summary of the method: as §4
[16] = system: L1210; assay: Growth inhibition of mouse L1210 cells at 2 uM after 48 hrs; assay type: functional; conditions: L1210, 48 h, read-out: GI; summary of the method: as §4
[17] = system: L1210; assay: Growth inhibition of mouse L1210 cells at 5 uM after 12 hrs; assay type: functional; conditions: L1210, 12 h, read-out: GI; summary of the method: as §4
[18] = system: L1210; assay: Growth inhibition of mouse L1210 cells at 5 uM after 24 hrs; assay type: functional; conditions: L1210, 24 h, read-out: GI; summary of the method: as §4
[19] = system: L1210; assay: Growth inhibition of mouse L1210 cells at 5 uM after 48 hrs; assay type: functional; conditions: L1210, 48 h, read-out: GI; summary of the method: as §4
[20] = system: L1210; assay: Growth inhibition of mouse L1210 cells at 10 uM after 12 hrs; assay type: functional; conditions: L1210, 12 h, read-out: GI; summary of the method: as §4
[21] = system: L1210; assay: Growth inhibition of mouse L1210 cells at 10 uM after 24 hrs; assay type: functional; conditions: L1210, 24 h, read-out: GI; summary of the method: as §4
[22] = system: L1210; assay: Growth inhibition of mouse L1210 cells at 10 uM after 48 hrs; assay type: functional; conditions: L1210, 48 h, read-out: GI; summary of the method: as §4
[23] = system: L1210; assay: Growth inhibition of mouse L1210 cells at 20 uM after 12 hrs; assay type: functional; conditions: L1210, 12 h, read-out: GI; summary of the method: as §4
[24] = system: L1210; assay: Antileukemic activity against mouse L1210 cells at 1 uM after 12 hrs by clonogenic assay; assay type: functional
Summary of the method: (§5)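 Murine L1210 cells cultured in RPMI-1640 with 5% heat-inactivated FCS and 6 µM 2-mercaptoethanol. Log-phase cells at 2 × 10^4 cells/mL exposed to 1–20 µM for 12, 24 or 48 h, then drug removed by centrifugation. 100 cells plated in 0.45% soft agar with 10% serum. Colonies >50 cells counted at day 7. Result as % relative to untreated control. Triplicate, three repeats, mean ± SEM.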

[25] = system: L1210; assay: Antileukemic activity against mouse L1210 cells at 1 uM after 48 hrs by clonogenic assay; assay type: functional; summary of the method: as §5
[26] = system: L1210; assay: Antileukemic activity against mouse L1210 cells at 2 uM after 12 hrs by clonogenic assay; assay type: functional; summary of the method: as §5

With O=c1c(-c2ccc(O)cc2)coc2cc(O)cc(O)c12 [GENISTEIN] the IG50 [1] was 12.7 µM, the IG50 [2] was 18.2 µM and the IG50 [3] was 18.6 µM. The IG50 [4] was 23 µM, the Activity [5] was greater than 10% and the Activity [6] was greater than 10%. The Activity [7] was greater than 10%, the CC50 [8] was 7.5 µM and the CC50 [9] was 6.3 µM. For the same molecule, the CC50 [10] was 13.7 µM, the inhibition of growth at 1 µM [11] was 3.2% and the inhibition of growth at 1 µM [12] was 4.1%. It also gave an inhibition of growth at 1 µM [13] of 13.2%, an inhibition of growth at 2 µM [14] of 6.2% and an inhibition of growth at 2 µM [15] of 11.4%. The inhibition of growth at 2 µM [16] was 21.9%, the inhibition of growth at 5 µM [17] was 15.1% and the inhibition of growth at 5 µM [18] was 28.5%. The inhibition of growth at 5 µM [19] was 55.9%, the inhibition of growth at 10 µM [20] was 23.8% and the inhibition of growth at 10 µM [21] was 42.8%. For the same molecule, the inhibition of growth at 10 µM [22] was 79.2%, the inhibition of growth at 20 µM [23] was 54.2% and the Activity [24] was 11%. The Activity [25] was 11.9% and the Activity [26] was 14%.
